Experimental data published in article PMC9177108 (The Oncologist, 2022).
Where two headings read alike, the source gives them in different places.

How the values were obtained:
Plasma pharmacokinetics = format: in vivo, human
In short: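 Test compound was given at 10 mg orally, either continuously daily or 3 weeks on/1 week off. Plasma PK was sampled on cycle 1 day 1 after a single dose for Tmax, Cmax, AUC0-24h, AUC0-t, AUC0-∞, λz, t1/2, CL/F, Vz/F, %AUCex and MRT. After multiple doses, steady-state parameters were Css max/min/avg, Tss,max, AUCss, CLss/F, Vss/F, %Fluctuation and accumulation ratios. […]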

[1] = test system: patients with advanced solid tumors; conditions: cited from earlier work
[2] = test system: patients with recurrent and metastatic nasopharyngeal carcinoma (RM-NPC); assay: Safety and tolerability; format: in vivo, human
In short: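 Safety was the primary endpoint, assessed separately in two randomised arms of pretreated RM-NPC patients given test compound 10 mg orally: daily on a 4-week cycle, or 3 weeks on/1 week off. Adverse events were graded by CTCAE version 4.03. The safety set comprised patients who took at least one dose. TEAEs and TRAEs, including those leading to dose reduction, interruption or discontinuation, were tabulated per arm.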

FGFR = conditions: AL3810 compared with sorafenib; cited from earlier work
[3] = single dose, C1D1, continuous arm (n = 5)
[4] = single dose, C1D1, intermittent arm (n = 4)

With `CNC(=O)c1cccc2cc(Oc3ccnc4cc(OCC5(N)CC5)c(OC)cc34)ccc12` [Lucitanib] the “CL/F, GeoMean(%CVb)” value (Plasma pharmacokinetics; [3]) was 2.15(57.72) L/hour, the “CL/F, Mean ± SD” value (Plasma pharmacokinetics; [3]) was 2.44 ± 1.5048 L/h and the “%AUCex, GeoMean(%CVb)” value (Plasma pharmacokinetics; [4]) was 46.33(29.69) %. The “%AUCex, Mean ± SD” value (Plasma pharmacokinetics; [4]) was 47.96 ± 15.75%, the “CL/F, GeoMean(%CVb)” value (Plasma pharmacokinetics; [4]) was 1.83(105.30) L/hour and the “CL/F, Mean ± SD” value (Plasma pharmacokinetics; [4]) was 2.24 ± 1.21 L/h. The “exposure (Cmax, AUC0-24h) at steady state relative to day 1” value (Plasma pharmacokinetics; steady state vs day 1, 10 mg p.o.) was “two to three times”, the “tolerability of continuous dosing” value ([1]; continuous 15 mg daily dose, arterial hypertension) was “unsustainable beyond three cycles” and the “partial response / ORR” value ([1]; patients with FGF-aberrant (FGFR1- or FGF3/4/19-amplified) breast cancer) was 50%. For the same molecule, the “median PFS” value ([1]; patients with FGF-aberrant breast cancer) was 40.4 weeks, the “median PFS” value ([1]; patients with angiogenesis-sensitive disease) was 25 weeks and the “patients with at least one TEAE” value ([2]; all patients, both arms) was “All patients”. The “serious TRAEs” value ([2]; all patients, both arms) was “No patients experienced serious TRAEs”, the “patients with Grade ≥3 related TEAEs” value ([2]; all patients, both arms (7/20)) was 35% and the “TRAE: Hypothyroidism” value ([2]; continuous arm) was 60%. For the same molecule, the “grade ≥3 TRAE: decreased platelet count” value ([2]; continuous arm) was 10%, the “grade ≥3 TRAE: hypertension” value ([2]; continuous arm) was 30% and the “grade ≥3 TRAE: increased AST” value ([2]; continuous arm) was 10%. For the same molecule, the “grade ≥3 TRAE: proteinuria” value ([2]; continuous arm) was 20%, the “patients with at least one treatment-related AE (TRAE)” value ([2]; continuous arm) was “One hundred” and the “patients with Grade ≥3 related TEAEs” value ([2]; continuous arm (5/10)) was 50%. For the same molecule, the “patients with Grade ≥3 related TRAEs” value ([2]; continuous arm (5/10)) was 50%, the “Drug-related AE: Cough” value ([2]; continuous arm, n = 10) was 2 (20.0) n (%) and the “Drug-related AE: Diarrhea” value ([2]; continuous arm, n = 10) was 3 (30.0) n (%). For the same molecule, the “Drug-related AE: Epistaxis” value ([2]; continuous arm, n = 10) was 5 (50.0) n (%), the “Drug-related AE: Free thyroxine decreased” value ([2]; continuous arm, n = 10) was 3 (30.0) n (%) and the “Drug-related AE: Hypertension” value ([2]; continuous arm, n = 10) was 10 (100.0) n (%). For the same molecule, the “Drug-related AE: Hypochloremia” value ([2]; continuous arm, n = 10) was 3 (30.0) n (%), the “Drug-related AE: Platelet count decreased” value ([2]; continuous arm, n = 10) was 3 (30.0) n (%) and the “Drug-related AE: Proteinuria” value ([2]; continuous arm, n = 10) was 10 (100.0) n (%). The “Drug-related AE: Skin rash” value ([2]; continuous arm, n = 10) was 3 (30.0) n (%), the “Drug-related AE: TSH increased” value ([2]; continuous arm, n = 10) was 3 (30.0) n (%) and the “Drug-related adverse events: All” value ([2]; continuous arm, n = 10) was 10 (100.0) n (%). For the same molecule, the “Grade ≥3 TEAE” value ([2]; continuous arm, n = 10) was 5 (50) n (%), the “Grade ≥3 TRAE” value ([2]; continuous arm, n = 10) was 5 (50) n (%) and the “Serious TRAE” value ([2]; continuous arm, n = 10) was 0 n (%). For the same molecule, the “TRAE lead to dose discontinuation” value ([2]; continuous arm, n = 10) was 0 n (%), the “TRAE lead to dose interruption” value ([2]; continuous arm, n = 10) was 5 (50) n (%) and the “TRAE: Hypothyroidism” value ([2]; intermittent arm) was 50%. For the same molecule, the “grade ≥3 TRAE: decreased platelet count” value ([2]; intermittent arm) was 0%, the “grade ≥3 TRAE: hypertension” value ([2]; intermittent arm) was 0% and the “grade ≥3 TRAE: increased AST” value ([2]; intermittent arm) was 0%. The “grade ≥3 TRAE: proteinuria” value ([2]; intermittent arm) was 0%, the “patients with at least one treatment-related AE (TRAE)” value ([2]; intermittent arm) was 90% and the “Drug-related AE: AST increased” value ([2]; intermittent arm, n = 10) was 0 n (%). For the same molecule, the “Drug-related AE: Backache” value ([2]; intermittent arm, n = 10) was 0 n (%), the “Drug-related AE: Cough” value ([2]; intermittent arm, n = 10) was 3 (30.0) n (%) and the “Drug-related AE: Diarrhea” value ([2]; intermittent arm, n = 10) was 0 n (%). The “Drug-related AE: Free thyroxine decreased” value ([2]; intermittent arm, n = 10) was 1 (10.0) n (%), the “Drug-related AE: Hypochloremia” value ([2]; intermittent arm, n = 10) was 1 (10.0) n (%) and the “Drug-related AE: Hypothyroidism” value ([2]; intermittent arm, n = 10) was 5 (50.0) n (%). The “Drug-related AE: Platelet count decreased” value ([2]; intermittent arm, n = 10) was 1 (10.0) n (%), the “Drug-related AE: Proteinuria” value ([2]; intermittent arm, n = 10) was 5 (50.0) n (%) and the “Drug-related AE: Serum creatinine (Scr) increased” value ([2]; intermittent arm, n = 10) was 1 (10.0) n (%). The “Drug-related AE: Skin rash” value ([2]; intermittent arm, n = 10) was 0 n (%), the “Drug-related AE: TSH increased” value ([2]; intermittent arm, n = 10) was 1 (10.0) n (%) and the “Drug-related AE: Weight loss” value ([2]; intermittent arm, n = 10) was 0 n (%). The “Grade ≥3 TEAE” value ([2]; intermittent arm, n = 10) was 2 (20) n (%), the “Grade ≥3 TRAE” value ([2]; intermittent arm, n = 10) was 0 n (%) and the “Serious TRAE” value ([2]; intermittent arm, n = 10) was 0 n (%). For the same molecule, the “TRAE lead to dose discontinuation” value ([2]; intermittent arm, n = 10) was 1 (10) n (%), the “TRAE lead to dose interruption” value ([2]; intermittent arm, n = 10) was 2 (20) n (%) and the “TRAE lead to dose reduction” value ([2]; intermittent arm, n = 10) was 0 n (%). The “potency against FGFR” value (FGFR) was “more potent”.
